# Screening results deposited in PubChem BioAssay by Broad Institute.
# PGC1a Ac signal = raises PGC1a acetylation signal in U2OS cells. activation, % at 15.6 µM. AID 651723. U2OS PGC1a acetylation AlphaScreen, overnight. actives 0.21% (n = 350,000);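 active = every replicate reaching activation of at least 50%, whatever the mean replicate activation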;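 also: hits raise the AlphaScreen acetylation signal above neutral controls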
#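 System – flag-PGC1a/GCN5 U2OS cells · Quantity – 7000 U2OS cells per well · Signal – AlphaScreen proximity luminescence, anti-acetyl-lysine antibody · Schedule – overnight compound treatment, 37 °C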
# A number is an active result; – = inactive. A selection follows.
SMILES,PGC1a Ac signal
Cc1cc(NC(=O)CCS(=O)(=O)c2nc(-c3ccccc3)cc(C(F)(F)F)n2)no1,–
N#CC1(NC(=O)Cn2ncc(Cl)c(Cl)c2=O)CCCCC1,98
C=C1C(=O)[C@]23C[C@H]1CC[C@H]2[C@]1(C)[C@@H](OC(C)=O)CC[C@@](C)(C(=O)OC)[C@H]1C[C@@H]3OC(C)=O,–
O=C(Cn1c2ccccc2c(=O)c2ccccc21)N/N=C/c1cc([N+](=O)[O-])ccc1N1CCCCCC1,53
COc1cc(C2Nc3cccc4cccc(c34)N2)ccc1OC(C)=O,–
Cc1cccc(Oc2nccc(C(F)(F)F)c2C(=O)Nc2ccc(F)cc2F)c1,–
CC(=O)[C@H]1CC[C@H]2[C@@H]3CC=C4C[C@@H](OS(=O)(=O)O)CC[C@]4(C)[C@H]3CC[C@]12C,–
Cc1ccccc1-c1nc(C(=O)NCC2CCCO2)cc2c1[nH]c1ccccc12 (stereo unspecified),61
CC(C)c1ccc(/C=N/NC(=O)C2CCCC2)cc1,–
COc1ccccc1C#Cc1ccc([C@H]2[C@H](C#N)N(C(=O)C3CCCC3)[C@H]2CO)cc1,–
O=C(N/N=C/c1cccc([N+](=O)[O-])c1)C1COc2ccccc2O1 (stereo unspecified),188
CCC(=O)Nc1nnc(SCCOC)s1,–
O=C(Nc1ccccc1Cl)c1ccc([N+](=O)[O-])o1,66
COC1=CC(=O)c2c(ccc3ncnc(N)c23)C1=O,–
O=C(O)CCCC(=O)Nc1ccc(Br)cc1C(=O)O,50
CC[C@H](C)C1OC(=O)[C@@H](C)[C@@H](CC)NC(=O)[C@H](C)N(C)C(=O)C(C)(C)C(=O)C(C)NC(=O)[C@H](Cc2ccc(OC)cc2)N(C)C(=O)[C@H](C(C)C)N(C)C(=O)CNC(=O)[C@H](CC(C)C)N(C)C(=O)CNC1=O (stereo partly specified),–
Cn1nnnc1SC1CC(=O)N(c2ccccc2)C1=O (stereo unspecified),–
COc1ccc(C[C@@H]2OC3(C=CC(=O)C=C3)O[C@H]2Cc2ccc(OC)cc2)cc1,–
C[C@@H]1CN([C@@H](C)CO)C(=O)c2cc(NS(=O)(=O)c3ccc(F)cc3)ccc2O[C@@H]1CN(C)S(=O)(=O)c1ccc(Cl)cc1,–
CCCc1nnc(NC(=O)CN2CCOCC2)s1,93
C[C@@H]1CN([C@@H](C)CO)C(=O)c2cc(NC(=O)Nc3cccc4ccccc34)ccc2O[C@@H](C)CCCCO[C@H]1CN(C)C(=O)NC1CCCCC1,–
COc1ccccc1CNS(=O)(=O)c1cc(C)ccc1OC,–
COc1cccc(S(=O)(=O)N(C)C[C@@H]2Oc3cc(C4=CCCC4)ccc3S(=O)(=O)N([C@H](C)CO)C[C@@H]2C)c1,59
Cc1ccc(-c2ccc(C3[C@@H]4CN(C(=O)Nc5ccc(C(F)(F)F)cc5)C[C@H]3N4)cc2)cc1 (stereo partly specified),–
CC(N=C1NS(=O)(=O)c2ccccc21)C(=O)NCCCc1ccccc1 (stereo unspecified),–
SMILES,PGC1a Ac signal
COc1ccc(-c2ccc(OC)cc2C(=O)O)cc1,70
CCC1NC(=S)N(C2CCCCC2)C1=O (stereo unspecified),–
S=c1nc[nH]c2c1cnn2Cc1ccccc1,–
COc1ccc2nc3cc(Cl)ccc3c(Nc3cc(CN4CCCC4)c(O)c(CN4CCCC4)c3)c2n1,–
C[C@H](CO)N1C[C@H](C)[C@H](CN(C)S(=O)(=O)c2cn(C)cn2)OCCCC[C@H](C)Oc2ccc(NC(=O)Nc3cccc4ccccc34)cc2C1=O,–
Cc1ccc(S(=O)(=O)OCCC2=CC(=O)CCN2Cc2ccccc2)cc1,–
CCCOc1ccccc1C1C(C(=O)OC)=CN(C(C)C)C=C1C(=O)OC,–
CC1CCCC=CC2CC(OC(=O)CN(C)C)CC2C(O)C=CC(=O)O1 (stereo unspecified),–
O=C(CSc1c(Cl)cccc1Cl)NC1CCCc2ccccc21 (stereo unspecified),–
C[C@H]1CN([C@@H](C)CO)C(=O)c2cccc(NC(=O)C3CCCCC3)c2O[C@H]1CN(C)Cc1ccc(C(=O)Nc2ccccc2N)cc1,173
CC(C)(c1ccccc1)c1ccc(OCCCNCCO)cc1,88
CCCOc1ccc2ccccc2c1/C=C1\SC(=O)NC1=O,–
CCCCCCCCCSc1n[nH]c(N)n1,–
O=C(Nc1ccccc1F)N1CCCCN2[C@H](CO)[C@H](c3ccc(C#Cc4ccccc4)cc3)[C@H]2C1,72
O=C1NC2(CCC3(CC2)OCCO3)NN1c1ccccc1,–
Cc1cccc(C)c1OC1(c2ccccc2)OC(=O)c2ccccc21 (stereo unspecified),72
COCCNC(=O)CN1CCC(NC(=O)C(C)(C)C)CC1,–
